Rows were chosen to be rich in hits. Some 2.8% of all compounds tested hit in one or more screens of this group.
pCIP destab: p/CIP protein destabilization; F442A p/CIP-EGFP cells, EGFP fluorescence, 16 h; decrease of EGFP signal, % at 10 µM; 290,000 tested, 0.01% active; AID 1984;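 active = EGFP signal decrease of at least 30% at 10 µM or well 3 SD below plate mean, unless failing retest; inactive = the rest, including hits failing retest or dose response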
UBC13 inh: blocks human UBC13 polyubiquitin chain formation; inhibition, % at 20 µM; P61088; 330,000 tested, 0.47% active; TR-FRET; in the data active = inhibition above about 45%, passing the limit was not always enough
PP1 inh: PP1-alpha (human) inhibition in PP5 counter-screen; inhibition, % at 6.7 µM; 320,000 tested, 0.9% active; purified PP1alpha, OMFP fluorescence; P62136;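 active = inhibition above the mean inhibition of all tested compounds plus 3 SD, computed separately for each screening campaign, cut at about 15% in these data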
Target sequence (P62136 whole entry, looked up): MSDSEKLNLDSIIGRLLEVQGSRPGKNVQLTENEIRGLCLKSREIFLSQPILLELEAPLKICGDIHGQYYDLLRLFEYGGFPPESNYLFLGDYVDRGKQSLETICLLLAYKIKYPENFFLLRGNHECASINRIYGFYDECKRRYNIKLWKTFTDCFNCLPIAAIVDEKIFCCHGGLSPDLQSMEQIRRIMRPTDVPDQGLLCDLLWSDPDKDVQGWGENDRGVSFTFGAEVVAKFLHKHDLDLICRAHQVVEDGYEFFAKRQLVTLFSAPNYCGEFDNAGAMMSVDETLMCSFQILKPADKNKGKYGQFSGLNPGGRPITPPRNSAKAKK
AI-2 QS modul: modulators of Vibrio harveyi AI-2 quorum sensing system. Vibrio harveyi JMH597 AI-2 luminescence/OD600 ratio, 9 h; active compounds read low; strain lacks LuxN and CqsS sensors; 0 = neutral-control median. activity change, % at 7.5 µM. 300,000 tested, 0.4% active. AID 2094; in the data active = activity change below about -75%, passing the limit was not always enough;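 note: luminescence divided by OD600 gain over 9 h not by final OD600 alone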
T cruzi repl: T. cruzi replication inhibition | T. cruzi beta-gal in NIH3T3, luminescence, 90 h | inhibition, % (concentration not given with the values) | 300,000 tested, 1.4% active | AID 1885;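 active = mean inhibition across valid replicates above about 55%, limit read from the data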;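 note: signal also drops with host cell toxicity which is not excluded here; 0% = plate median of DMSO wells and 100% = zero luminescence signal; higher percent means less beta-gal luminescence so fewer parasites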
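System: Mouse NIH/3T3 fibroblasts infected with β-gal-expressing T. cruzi Tulahuen C4 | Quantity: NIH/3T3 cells, 5,000 per well | Reagent: 5000 reporter trypomastigotes per well | Dosing: Compound pinned at 50 nL/well, DMSO | Schedule: 3 h host attachment, then at least 90 h co-culture | Detection: GalScreen luminescence, 60 min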
Numbers without * were called inactive; . = not tested or not shown.

SMILES	pCIP destab	UBC13 inh	PP1 inh	AI-2 QS modul	T cruzi repl
CN1CCc2c(C#N)c(N3CCCCC3)nc(NCc3ccccc3)c2C1	-24	20	9	38	56*
CCC1COC(c2cccn2Cc2ccccc2Cl)=N1 (stereo unspecified)	8	5	1	13	-31
COc1ccc2[nH]cc(S(=O)(=O)c3ccc(C(C)C)cc3)c(=O)c2c1	4	-7	-6	2	34
Cc1nc(-c2ccc(C(=O)Nc3cc(S(N)(=O)=O)ccc3C)cc2)cs1	7	-1	-1	22	1
Cc1ccc(C(CC(=O)N2CCCC2)c2ccccc2)c(O)c1 (stereo unspecified)	-7	8	.	2	-10
O=C(Nc1ccccc1C(=O)O)c1cccc(NS(=O)(=O)c2ccc(Br)cc2)c1	0	.	8	24	-8
Cc1cccc(N2CCN(C(=S)Nc3ccc4nc(N5CCN(C)CC5)cc(C)c4c3)CC2C)c1 (stereo unspecified)	9	36	1	23	51
CCCCCn1c(NC(=O)c2ccco2)c(S(=O)(=O)c2ccc(C)cc2)c2nc3ccccc3nc21	-9	-36	9	-2	55*
Cc1ccc2nc(N/N=C\c3ccc([N+](=O)[O-])o3)nc(-c3ccccc3)c2c1	-33	-143	0	0	80*
CN(Cc1ccccc1)C1=CC(=[N+]2CCCC2)CC(C)(C)C1	-18	-14	-4	2	64*
Cc1ccc(-c2nn(-c3ccccc3)cc2C2CC(c3ccccc3)=NN2C(=O)CCC(=O)O)cc1 (stereo unspecified)	-11	-18	17*	5	0
O=C(Cc1ccccc1F)Nc1ccc(S(=O)(=O)Nc2ncccn2)cc1	8	2	3	-76*	0
CS(=O)(=O)c1ccc2nc(NC(=O)CCS(=O)(=O)c3ccccc3)sc2c1	6	-6	4	16	-2
